The format of series [1] is in vivo, human. As to conditions: for measured plasma concentrations of metabolites: all samples after regorafenib eye drops, below LLOQ (2 μg l^−1); for Cmax: C max. Put shortly:
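Plasma was sampled from predose to 7 days after a single dose, or to 14 days after the last of 14 days' dosing, with dense early time points. Parent and metabolites M-2 and M-5 were measured by validated LC-MS/MS; LLOQ was 0.1 µg l⁻¹ for parent and 2 µg l⁻¹ for metabolites. AUC over dosing intervals, AUC₀₋tlast, Cav, Cmax, Cmin, t1/2 and accumulation ratios were derived, with log-normal ANOVA for dose proportionality.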

The nature of series [2]: Safety, tolerability and functional ocular assessments in healthy volunteers. Format: in vivo, human. Put shortly: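 Randomized, double-masked, placebo-controlled ascending-dose design: four cohorts of 12 healthy men (9 active, 3 placebo). Drops of 30 mg ml⁻¹ (25 μl) were given to the left eye as 0.75 mg once, or 0.75 mg bid or tid for 14 days, or 1.5 mg tid for 3 days then both eyes to 14 days. Ocular symptoms were scored 5 min post-dose on a four-point scale. Visual acuity was tested at 4 m per ETDRS protocol.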

For series [3] the following is noted: cited from earlier work.
Series [4] in a line: Subject rating of treatment. As to conditions: numerical rating scale 0 (none) to 10 (very severe); comparable with placebo. Format: in vivo, human.
Where [5] appears, read: all regorafenib cohorts pooled (n = 36).

These results are taken from PMC5903260 (British Journal of Clinical Pharmacology, 2018).

In general, Tmax refers to the time from dosing to the highest level. As a reminder, the AUC is concentration integrated over time. Usually AUC(0-t) stands for exposure summed from dosing to a finite time, without extrapolation to infinity. Lower therefore signals less exposure. In general, Cmax refers to the highest concentration seen after dosing.

Like-named read-outs stand apart in the source and are kept apart here.

Regarding `CNC(=O)c1cc(Oc2ccc(NC(=O)Nc3ccc(Cl)c(C(F)(F)F)c3)c(F)c2)cc[n+]1[O-]` [M‐2], the “measured plasma concentrations of metabolites” value in series [1] was below 2 µg/L.

In the case of `NC(=O)c1cc(Oc2ccc(NC(=O)Nc3ccc(Cl)c(C(F)(F)F)c3)c(F)c2)cc[n+]1[O-]` [M‐5], in series [1], the “measured plasma concentrations of metabolites” value was below 2 µg/L.

Take `CNC(=O)c1cc(Oc2ccc(NC(=O)Nc3ccc(Cl)c(C(F)(F)F)c3)c(F)c2)ccn1` [Regorafenib]: the “C av0–8” value is 0.0377 ng/mL in series [1] (first dose, Cohort 1, 0.75 mg single dose, plasma, geometric mean/%CV (range)); 0.0352 ng/mL in series [1] (first dose, Cohort 3, 0.75 mg tid (2.25 mg day^−1), plasma, geometric mean/%CV (range)); 0.0564 ng/mL in series [1] (first dose, Cohort 4, 1.5 mg tid (9.0 mg day^−1), plasma, geometric mean/%CV (range)). The Tmax is 0 to 12 h in series [1] (human, plasma, topical, tmax,md (time to reach maximum plasma concentration following multiple drug administration), individual subjects, after the last dose); 24 h in series [1] (male, human, plasma, topical, 0.75 mg, t max, first dose, Cohort 1, 0.75 mg single dose, median (range)); 11.9 h in series [1] (male, human, plasma, topical, 0.75 mg, t max, first dose, Cohort 2, 0.75 mg bid (1.5 mg day^−1), median (range)); 7.92 h in series [1] (male, human, plasma, topical, 0.75 mg, t max, first dose, Cohort 3, 0.75 mg tid (2.25 mg day^−1), median (range)); 8 h in series [1] (male, human, plasma, topical, 1.5 mg, t max, first dose, Cohort 4, 1.5 mg tid (9.0 mg day^−1), median (range)). For the same compound, in series [1] (last dose, 0.75 mg bid (Cohort 2)), the “Cav0–12md (average concentration over the 12h dosing interval)” value was found to be 3.39 ng/mL. In addition, the “C av0–8,md” value in series [1] (last dose, Cohort 3, 0.75 mg tid (2.25 mg day^−1), geometric mean/%CV (range)) was found to be 4.01 ng/mL; in series [1] (last dose, Cohort 4, 1.5 mg tid (9.0 mg day^−1), geometric mean/%CV (range)) it was 12.2 ng/mL. The compound also returned an AUC in series [1] (male, human, plasma, topical, 0.75 mg) of 40.7 ng·h/mL. For the same compound, the AUC(0-t) came to 0.255 ng·h/mL in series [1] (male, human, plasma, topical, 0.75 mg, AUC 0–8, first dose, Cohort 2, 0.75 mg bid (1.5 mg day^−1), geometric mean/%CV (range)); 0.282 ng·h/mL in series [1] (male, human, plasma, topical, 0.75 mg, AUC 0–8, first dose, Cohort 3, 0.75 mg tid (2.25 mg day^−1), geometric mean/%CV (range)); 39.2 ng·h/mL in series [1] (male, human, plasma, topical, 0.75 mg, AUC0–tlast, Cohort 1, 0.75 mg single dose); 0.451 ng·h/mL in series [1] (male, human, plasma, topical, 1.5 mg, AUC 0–8, first dose, Cohort 4, 1.5 mg tid (9.0 mg day^−1), geometric mean/%CV (range)). In addition, the Cmax was determined as 0.42 ng/mL in series [1] (male, human, plasma, topical, 0.75 mg, first dose, Cohort 1, 0.75 mg single dose, geometric mean/%CV (range)); 0.234 ng/mL in series [1] (male, human, plasma, topical, 0.75 mg, first dose, Cohort 2, 0.75 mg bid (1.5 mg day^−1), geometric mean/%CV (range)); 0.186 ng/mL in series [1] (male, human, plasma, topical, 0.75 mg, first dose, Cohort 3, 0.75 mg tid (2.25 mg day^−1), geometric mean/%CV (range)); 0.302 ng/mL in series [1] (male, human, plasma, topical, 1.5 mg, first dose, Cohort 4, 1.5 mg tid (9.0 mg day^−1), geometric mean/%CV (range)). Also, the “day when steady state was reached” value in series [1] (multiple-dose regimens, plasma concentrations) came out at 7 days. Further, in series [2] (0.75 mg single dose to 1.5 mg tid both eyes (9 mg day^−1), 30 mg ml^−1, 14 days), the “safety and tolerability over the dose range” value is “safe and well tolerated”. The “eyelid redness and oedema, conjunctival hyperaemia and oedema” value in series [2] (across all regorafenib cohorts) is “mild and comparable with the effects of placebo”. Further, the “subjects with a burning sensation” value in series [2] (setting [5]) was found to be 25%. In addition, in series [2] (setting [5]), the “subjects with a foreign body sensation” value is 17%. Further, the “subjects with a transient reduction in visual acuity” value in series [2] (setting [5]) was 31%. The “subjects with blurred vision after solicited questioning” value in series [2] (setting [5]) is reported as 97%. Besides, in series [2] (setting [5]), the “subjects with increased lacrimation” value turned out to be 8%. In series [2] (setting [5]), this compound returned a subjects with itching of 17%. Moreover, the “subjects with lid oedema” value in series [2] (setting [5]) was found to be 8%. In addition, the “subjects with ocular/conjunctival redness” value in series [2] (setting [5]) is recorded as 19%. In series [2] (healthy volunteers, eye drops), the “effect on electrocardiographic parameters” value is given as “No effect”. In addition, the “apparent terminal elimination t1/2 after oral administration” value in series [3] is 20 to 30 h. Besides, the “pain and discomfort ratings” value in series [4] is given as “mostly 0”.
